Experimental data gathered from unrelated publications.
Protocols differ between the studies behind these lines.
Target: Receptor-interacting serine/threonine-protein kinase 1 (RIPK1, Homo sapiens, UniProt Q13546)
One construct used (Q13546 1-671): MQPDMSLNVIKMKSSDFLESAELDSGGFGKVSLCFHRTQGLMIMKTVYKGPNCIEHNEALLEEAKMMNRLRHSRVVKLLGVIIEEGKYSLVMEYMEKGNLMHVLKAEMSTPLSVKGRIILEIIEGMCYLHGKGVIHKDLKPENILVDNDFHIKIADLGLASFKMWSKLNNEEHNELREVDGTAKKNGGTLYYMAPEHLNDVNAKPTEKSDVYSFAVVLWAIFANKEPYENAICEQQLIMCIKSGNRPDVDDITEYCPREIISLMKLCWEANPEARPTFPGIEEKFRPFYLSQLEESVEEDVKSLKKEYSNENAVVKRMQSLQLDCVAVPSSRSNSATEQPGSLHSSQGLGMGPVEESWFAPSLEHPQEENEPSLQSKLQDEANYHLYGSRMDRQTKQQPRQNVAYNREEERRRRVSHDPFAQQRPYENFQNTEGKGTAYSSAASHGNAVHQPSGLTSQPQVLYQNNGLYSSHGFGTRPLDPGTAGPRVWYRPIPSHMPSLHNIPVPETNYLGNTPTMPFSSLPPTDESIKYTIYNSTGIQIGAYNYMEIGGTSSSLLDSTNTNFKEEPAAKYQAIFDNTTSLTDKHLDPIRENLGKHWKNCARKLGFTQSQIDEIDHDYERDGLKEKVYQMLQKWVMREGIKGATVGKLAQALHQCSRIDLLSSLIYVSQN

| Structure (SMILES) | test | conditions | remaining binding [%] |
| --- | --- | --- | --- |
| CN(c1nccc(-c2cnn3ncccc23)n1)C1CC1 | binding | 1 µM | 100 |
| COc1ncc2cc3ccccc3nc2c1C#N | cell-free assay, competition with immobilised ligand | 5 µM | 100 |
| CC1CCCN1c1nccc(-c2cnn3ncccc23)n1 (stereo not drawn) | binding | 1 µM | 100 |
| CNCc1ccccc1-c1csc([C@@H](C)Nc2nc(C)nc3cc(OC)c(OC)cc23)c1 | cell-free assay, competition with immobilised ligand | 1 µM | 97 |
| CN(CCCC(F)(F)F)c1nccc(-c2cnn3ncccc23)n1 | binding | 1 µM | 97 |
| CCC(=O)N[C@H]1CC[C@@H](C(=O)N(C)c2ccc(-c3nc4ccccc4o3)cc2)C1 | cell-free assay, competition with immobilised ligand | 1 µM | 100 |
| O=C(NCCCN1CCOCC1)c1ccc(Nc2ncc(Cl)c(-c3ccc(Cl)s3)n2)cc1 | binding, competition with immobilised ligand | 1 µM | 45 |
| Cc1c(C(=O)O)cc(-c2ccc(C3CCNCC3)cc2)c2ccc(-c3ccc(C(F)(F)F)cc3)cc12 | binding, competition with immobilised ligand | 1 µM | 100 |
| Cc1cnc(Nc2ccc(C(=O)N3CCC(N4CCCC4)CC3)cc2)nc1-c1cc2ccccc2s1 | binding, competition with immobilised ligand | 1 µM | 1 |
| O=C(Nc1ccc(Oc2ccc(F)cc2)cc1)N1CCc2ncccc2[C@H]1c1ccc(F)cc1 | cell-free assay, competition with immobilised ligand | 1 µM | 100 |
| O=C(NCC1CCOCC1)c1n[nH]cc1NC(=O)c1c(F)cccc1F | binding, competition with immobilised ligand | 1 µM | 94 |
| FC(F)(F)Oc1cccc(-c2cnc3ccc(-c4ccncc4)nn23)c1 | binding, competition with immobilised ligand | 5 µM | 81 |
| COc1ccnn2ncc(-c3ccnc(N(C)C)n3)c12 | binding | 1 µM | 96 |
| O=C(c1ccc(Nc2ncc(Cl)c(-c3ccc(Cl)s3)n2)cc1)N1CCC(N2CCCC2)CC1 | binding, competition with immobilised ligand | 1 µM | 0.5 |
| COc1cc(-c2cn(C3CCc4c(F)cccc4N(CC(F)(F)F)C3=O)nn2)ccc1-n1cnc(C)c1 (stereo not drawn) | cell-free assay, competition with immobilised ligand | 1 µM | 100 |
| CNC(=O)[C@@H]1CC[C@@H](n2c(-c3ccc4cnccc4c3)nc3ccc(C(=O)NCc4cccc(C(N)=O)c4)cc32)C1 | binding, competition with immobilised ligand | 1 µM | 100 |
| C[C@@H]1CCN(c2nccc(-c3cnn4ncccc34)n2)C1 | binding | 1 µM | 100 |
| CCCOc1ccc([C@@H]2[C@@H](C(=O)O)[C@H](c3ccc4c(c3)OCO4)CN2CC(=O)Nc2c(CC)cccc2CC)cc1 | cell-free assay, competition with immobilised ligand | 1 µM | 55 |
